tested on: Trypanosoma brucei; assay: Inhibition of Trypanosoma brucei recombinant His-tagged TryS expressed in Escherichia coli BL21 (DE3) assessed as residual enzyme activity by measuring inorganic phosphate release at 30 uM after 15 mins by malachite green dye based end-point assay; settings: not given
Outline: (§1)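 His-tagged TryS expressed in E. coli BL21(DE3), Ni-NTA then gel filtration/ion exchange purified. Reaction buffer: 100 mM HEPES pH 7.4, 5 mM DTT, 10 mM MgSO4, 0.5 mM EDTA, 9 mM NaCl, 10% DMSO; 150 µM ATP, 2 mM spermidine; glutathione 0.05 (Tb), 0.57 (Tc), 0.25 mM (Li). Stopped at 15 min, malachite green phosphate read at 650 nm, blank-corrected versus DMSO; screen at 30 µM, IC50 if >50% inhibition.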

| SMILES | Activity [%] |
| --- | --- |
| O=C(CN1C(=O)Cc2c([nH]c3ccc(Br)cc23)-c2ccc(Cl)cc21)NCc1ccccc1Cl | 55.3 |
| O=C(CN1C(=O)Cc2c([nH]c3ccc(Br)cc23)-c2ccc(Cl)cc21)NCc1ccc(Cl)cc1 | 50.1 |
| COc1ccc(CNC(=O)CN2C(=O)Cc3c([nH]c4ccc(Br)cc34)-c3ccc(Cl)cc32)cc1 | 53.5 |
| O=C(CN1C(=O)Cc2c([nH]c3ccc(Br)cc23)-c2ccc(Cl)cc21)NCc1ccc(O)cc1 | 58 |
| Cc1ccc(CNC(=O)CN2C(=O)Cc3c([nH]c4ccc(Br)cc34)-c3ccc(Cl)cc32)cc1 | 53.7 |
| O=C(CN1C(=O)Cc2c([nH]c3ccc(Br)cc23)-c2ccc(Cl)cc21)NCc1ccc(Cl)c(Cl)c1 | 42 |
| O=C(CN1C(=O)Cc2c([nH]c3ccc(Br)cc23)-c2ccc(Cl)cc21)NCc1ccccn1 | 75.8 |

tested on: Trypanosoma brucei brucei; assay: Antitrypanosomal activity against bloodstream forms of Trypanosoma brucei brucei 427 stably transfected with pHD449 plasmid assessed as reduction in parasite viability after 24 hrs by propidium iodide staining based flow cytometry; format: functional, organism-based; settings: Trypanosoma brucei, 427, 24 h

| SMILES | EC50 [µM] |
| --- | --- |
| O=C(CN1C(=O)Cc2c([nH]c3ccc(Br)cc23)-c2ccc(Cl)cc21)NCc1ccc(Cl)cc1 | 0.8 |
| COc1ccc(CNC(=O)CN2C(=O)Cc3c([nH]c4ccc(Br)cc34)-c3ccc(Cl)cc32)cc1 | 1 |
| O=C(CN1C(=O)Cc2c([nH]c3ccc(Br)cc23)-c2ccc(Cl)cc21)NCc1ccc(O)cc1 | 0.84 |
| Cc1ccc(CNC(=O)CN2C(=O)Cc3c([nH]c4ccc(Br)cc34)-c3ccc(Cl)cc32)cc1 | 0.3 |
| O=C(CN1C(=O)Cc2c([nH]c3ccc(Br)cc23)-c2ccc(Cl)cc21)NCc1ccc(Cl)c(Cl)c1 | 0.84 |

tested on: not listed separately; assay: Aqueous solubility of compound in phosphate buffer at 0.25 mg at pH 7.4 after 48 hrs by HPLC based shake flask method; format: physicochemical; settings: not given

| SMILES | solubility thermodynamic at 48 h [µM] |
| --- | --- |
| O=C(CN1C(=O)Cc2c([nH]c3ccc(Br)cc23)-c2ccc(Cl)cc21)NCc1ccc(O)cc1 | < 4.8 |
| Cc1ccc(CNC(=O)CN2C(=O)Cc3c([nH]c4ccc(Br)cc34)-c3ccc(Cl)cc32)cc1 | < 0.48 |

tested on: Trypanosoma brucei brucei; assay: Antitrypanosomal activity against bloodstream forms of Trypanosoma brucei brucei 427 stably transfected with pHD449 plasmid assessed as parasite viability at 5 uM after 24 hrs by propidium iodide staining based flow cytometry; format: functional; settings: not given

| SMILES | Activity [%] |
| --- | --- |
| O=C(CN1C(=O)Cc2c([nH]c3ccc(Br)cc23)-c2ccc(Cl)cc21)NCc1ccccc1Cl | 53.2 |
| O=C(CN1C(=O)Cc2c([nH]c3ccc(Br)cc23)-c2ccc(Cl)cc21)NCc1ccccn1 | 33.8 |

tested on: not listed separately; assay: Inhibition of Leishmania infantum recombinant His-tagged TryS expressed in Escherichia coli BL21 (DE3) assessed as inorganic phosphate release after 15 mins by malachite green dye based end-point assay; settings: not given; outline: as §1

| SMILES | IC50 [µM] |
| --- | --- |
| O=C(CN1C(=O)Cc2c([nH]c3ccc(Br)cc23)-c2ccc(Cl)cc21)NCc1ccccc1Cl | 23 |
| COc1ccc(CNC(=O)CN2C(=O)Cc3c([nH]c4ccc(Br)cc34)-c3ccc(Cl)cc32)cc1 | 24 |
| O=C(CN1C(=O)Cc2c([nH]c3ccc(Br)cc23)-c2ccc(Cl)cc21)NCc1ccc(O)cc1 | 10 |
| O=C(CN1C(=O)Cc2c([nH]c3ccc(Br)cc23)-c2ccc(Cl)cc21)NCc1ccc(Cl)c(Cl)c1 | 19 |

tested on: Leishmania infantum; assay: Inhibition of Leishmania infantum recombinant His-tagged TryS expressed in Escherichia coli BL21 (DE3) assessed as residual enzyme activity by measuring inorganic phosphate release at 30 uM after 15 mins by malachite green dye based end-point assay; settings: not given; outline: as §1

| SMILES | Activity [%] |
| --- | --- |
| O=C(CN1C(=O)Cc2c([nH]c3ccc(Br)cc23)-c2ccc(Cl)cc21)NCc1ccc(Cl)cc1 | 109 |
| Cc1ccc(CNC(=O)CN2C(=O)Cc3c([nH]c4ccc(Br)cc34)-c3ccc(Cl)cc32)cc1 | 48.6 |
| O=C(CN1C(=O)Cc2c([nH]c3ccc(Br)cc23)-c2ccc(Cl)cc21)NCc1ccccn1 | 95.5 |

tested on: not listed separately; assay: Selectivity index, ratio of EC50 for mouse J774 cells to EC50 for bloodstream forms of Trypanosoma brucei brucei 427 stably transfected with pHD449 plasmid; format: toxicity, cell-based; settings: read-out: Ratio EC50

| SMILES | selectivity ratio |
| --- | --- |
| O=C(CN1C(=O)Cc2c([nH]c3ccc(Br)cc23)-c2ccc(Cl)cc21)NCc1ccc(Cl)cc1 | > 62 |
| COc1ccc(CNC(=O)CN2C(=O)Cc3c([nH]c4ccc(Br)cc34)-c3ccc(Cl)cc32)cc1 | 22 |
| O=C(CN1C(=O)Cc2c([nH]c3ccc(Br)cc23)-c2ccc(Cl)cc21)NCc1ccc(O)cc1 | 238 |
| Cc1ccc(CNC(=O)CN2C(=O)Cc3c([nH]c4ccc(Br)cc34)-c3ccc(Cl)cc32)cc1 | > 167 |
| O=C(CN1C(=O)Cc2c([nH]c3ccc(Br)cc23)-c2ccc(Cl)cc21)NCc1ccc(Cl)c(Cl)c1 | 12 |

tested on: not listed separately; assay: Inhibition of Trypanosoma cruzi recombinant His-tagged TryS expressed in Escherichia coli BL21 (DE3) assessed as inorganic phosphate release after 15 mins by malachite green dye based end-point assay; settings: not given; outline: as §1

| SMILES | IC50 [µM] |
| --- | --- |
| O=C(CN1C(=O)Cc2c([nH]c3ccc(Br)cc23)-c2ccc(Cl)cc21)NCc1ccccc1Cl | 11 |
| O=C(CN1C(=O)Cc2c([nH]c3ccc(Br)cc23)-c2ccc(Cl)cc21)NCc1ccc(Cl)cc1 | 11 |
| COc1ccc(CNC(=O)CN2C(=O)Cc3c([nH]c4ccc(Br)cc34)-c3ccc(Cl)cc32)cc1 | 11 |
| O=C(CN1C(=O)Cc2c([nH]c3ccc(Br)cc23)-c2ccc(Cl)cc21)NCc1ccc(O)cc1 | 9 |
| Cc1ccc(CNC(=O)CN2C(=O)Cc3c([nH]c4ccc(Br)cc34)-c3ccc(Cl)cc32)cc1 | 9 |
| O=C(CN1C(=O)Cc2c([nH]c3ccc(Br)cc23)-c2ccc(Cl)cc21)NCc1ccc(Cl)c(Cl)c1 | 9 |

tested on: Trypanosoma cruzi; assay: Inhibition of Trypanosoma cruzi recombinant His-tagged TryS expressed in Escherichia coli BL21 (DE3) assessed as residual enzyme activity by measuring inorganic phosphate release at 30 uM after 15 mins by malachite green dye based end-point assay; settings: not given; outline: as §1

| SMILES | Activity [%] |
| --- | --- |
| O=C(CN1C(=O)Cc2c([nH]c3ccc(Br)cc23)-c2ccc(Cl)cc21)NCc1ccccn1 | 54.8 |

— ChEMBL document CHEMBL3817827, “5-Substituted 3-chlorokenpaullone derivatives are potent inhibitors of Trypanosoma brucei bloodstream forms” (Bioorg Med Chem, 2016)
